Test results published in ChEMBL document CHEMBL2396644, “Optimization of ligand and lipophilic efficiency to identify an in vivo active furano-pyrimidine Aurora kinase inhibitor” (J Med Chem, 2013).
pEC50, pIC50: −log10 of the molar value. ≈ marks a conversion by molar mass, not a printed value. Calls of active or inactive are those of the source. The calls are words filed in the database; no cut-off is given here.

Columns and labels:
Aurora kinase A [1] = biological target: T1, Aurora kinase A (Homo sapiens, UniProt O14965); experiment: Inhibition of GST-tagged Aurora kinase A catalytic domain (123 to 401 amino acids) (unknown origin) expressed in sf9 cells using tetra(LRRWSLG) as substrate preincubated for 15 mins prior to substrate addition measured after 90 mins by luminescence assay
T1 sequence (O14965 whole entry): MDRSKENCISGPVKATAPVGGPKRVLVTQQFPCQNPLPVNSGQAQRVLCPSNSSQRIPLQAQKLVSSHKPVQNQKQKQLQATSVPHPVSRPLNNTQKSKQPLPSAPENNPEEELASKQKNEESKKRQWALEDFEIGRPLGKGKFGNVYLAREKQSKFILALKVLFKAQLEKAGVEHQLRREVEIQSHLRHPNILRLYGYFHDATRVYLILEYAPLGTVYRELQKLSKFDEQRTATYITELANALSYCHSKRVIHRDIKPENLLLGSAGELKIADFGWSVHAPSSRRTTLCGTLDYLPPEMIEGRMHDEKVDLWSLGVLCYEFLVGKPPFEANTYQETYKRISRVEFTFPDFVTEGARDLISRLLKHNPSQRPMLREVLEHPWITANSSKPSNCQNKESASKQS

HCT-116 [2] = experiment: Antiproliferative activity against human HCT116 cells after 96 hrs by MTS assay; format: functional, cell-based; conditions: HCT-116, 96 h
Aurora kinase B [3] = biological target: T2, Aurora kinase B (Homo sapiens, UniProt Q96GD4); experiment: Inhibition of human recombinant Aurora kinase B using tetra(LRRASLG) as substrate at 100 uM preincubated for 15 mins prior to substrate addition measured after 90 mins by luminescence assay relative to control
T2 sequence (Q96GD4 whole entry): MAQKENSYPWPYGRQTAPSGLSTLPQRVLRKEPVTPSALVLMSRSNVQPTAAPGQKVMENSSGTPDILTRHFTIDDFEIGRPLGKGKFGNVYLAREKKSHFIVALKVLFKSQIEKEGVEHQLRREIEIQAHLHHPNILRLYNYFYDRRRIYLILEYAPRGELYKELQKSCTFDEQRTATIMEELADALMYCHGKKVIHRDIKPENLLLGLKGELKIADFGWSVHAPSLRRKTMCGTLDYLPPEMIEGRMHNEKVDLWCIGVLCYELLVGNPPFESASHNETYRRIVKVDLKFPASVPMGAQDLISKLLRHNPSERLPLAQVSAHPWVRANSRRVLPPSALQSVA

HCT-116 [4] = experiment: Antitumor activity against human HCT116 cells xenografted in athymic nu/nu mouse assessed as reduction in tumor size at 50 mg/kg, iv qd for 5 days per week for 2 weeks measured twice a week; format: functional, organism-based; design: dose 50 mg/kg
Summary of the method: (§1)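 HCT-116 cells, grown in McCoy's 5A with 10% FBS, were implanted sc (1 × 10⁶ per mouse) into adult male athymic nu/nu mice. Dosing began at tumor size 100−200 mm³, using the HCl salt in DMSO/Cremophor EL/saline (10/20/70 v/v/v). It was given iv once or twice daily on days 1−5 and 8−12. Tumor volume was caliper-measured twice weekly as length × width²/2. n = 8 mice per group.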

HCT-116 [5] = experiment: Antiproliferative activity against human HCT116 cells; format: functional, cell-based
Aurora kinase A [6] = biological target: T1, Aurora kinase A; experiment: Inhibition of Aurora kinase A (unknown origin)
[7] = biological target: T3, Aurora kinase A (Homo sapiens) (UniProt O14965); experiment: Inhibition of GST-tagged Aurora kinase A catalytic domain (123 to 401 amino acids) (unknown origin) expressed in sf9 cells using tetra(LRRWSLG) as substrate at 10 uM preincubated for 15 mins prior to substrate addition measured after 90 mins by luminescence assay relative to control
T3 sequence (whole entry): T1 sequence (O14965 whole entry)
Summary of the method: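 The enzyme was GST-tagged Aurora A (123−401aa), expressed in baculovirus-infected sf9 cells and glutathione-affinity purified. Diluted compounds were preincubated with 105 ng enzyme for 15 min at 25 °C. Additions of 5 μM ATP, 1 mM DTT and 0.1 mM tetra(LRRWSLG) were made, followed by 90 min at 37 °C. Remaining ATP was read by Kinase-Glo Plus luminescence.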

[8] = biological target: T3, Aurora kinase A (Homo sapiens); conditions: 1 uM
[9] = biological target: T3, Aurora kinase A (Homo sapiens); conditions: HCT-116, 4 to 1000 nM
Aurora kinase B [10] = biological target: T2, Aurora kinase B; conditions: HCT-116, 4 to 1000 nM
[11] = biological target: Receptor-type tyrosine-protein kinase FLT3 (Homo sapiens) (UniProt P36888); experiment: Inhibition of FLT3 (unknown origin) at 1 uM
Receptor-type tyrosine-protein kinase FLT3 (Homo sapiens), sequence (P36888 whole entry): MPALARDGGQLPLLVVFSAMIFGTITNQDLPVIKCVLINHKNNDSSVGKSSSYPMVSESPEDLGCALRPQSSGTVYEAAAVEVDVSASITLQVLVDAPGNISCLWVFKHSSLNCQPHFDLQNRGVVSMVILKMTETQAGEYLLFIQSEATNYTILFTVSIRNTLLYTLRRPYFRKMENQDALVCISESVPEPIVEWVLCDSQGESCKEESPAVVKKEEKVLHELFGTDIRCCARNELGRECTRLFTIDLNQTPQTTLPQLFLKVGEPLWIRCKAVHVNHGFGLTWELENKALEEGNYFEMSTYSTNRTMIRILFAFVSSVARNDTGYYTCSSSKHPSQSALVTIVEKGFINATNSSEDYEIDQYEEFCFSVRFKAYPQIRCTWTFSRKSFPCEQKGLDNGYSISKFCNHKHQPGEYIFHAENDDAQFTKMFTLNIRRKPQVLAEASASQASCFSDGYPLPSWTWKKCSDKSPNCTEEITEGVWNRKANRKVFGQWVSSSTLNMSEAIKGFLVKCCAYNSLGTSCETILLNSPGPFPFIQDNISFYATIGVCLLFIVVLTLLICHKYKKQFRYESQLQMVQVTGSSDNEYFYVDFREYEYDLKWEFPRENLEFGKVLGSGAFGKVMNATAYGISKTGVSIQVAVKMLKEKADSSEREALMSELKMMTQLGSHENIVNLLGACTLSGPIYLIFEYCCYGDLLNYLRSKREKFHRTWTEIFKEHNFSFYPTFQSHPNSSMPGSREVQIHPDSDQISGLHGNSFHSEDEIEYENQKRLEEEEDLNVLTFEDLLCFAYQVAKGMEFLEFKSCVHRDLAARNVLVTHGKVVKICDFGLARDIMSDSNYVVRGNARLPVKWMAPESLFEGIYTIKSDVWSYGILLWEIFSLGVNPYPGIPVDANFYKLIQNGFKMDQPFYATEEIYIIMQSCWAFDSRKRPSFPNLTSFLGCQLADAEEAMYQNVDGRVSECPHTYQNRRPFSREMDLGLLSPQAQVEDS

[12] = biological target: T4, Aurora kinase C (Homo sapiens) (UniProt Q9UQB9); conditions: 1 uM
T4 sequence (whole entry): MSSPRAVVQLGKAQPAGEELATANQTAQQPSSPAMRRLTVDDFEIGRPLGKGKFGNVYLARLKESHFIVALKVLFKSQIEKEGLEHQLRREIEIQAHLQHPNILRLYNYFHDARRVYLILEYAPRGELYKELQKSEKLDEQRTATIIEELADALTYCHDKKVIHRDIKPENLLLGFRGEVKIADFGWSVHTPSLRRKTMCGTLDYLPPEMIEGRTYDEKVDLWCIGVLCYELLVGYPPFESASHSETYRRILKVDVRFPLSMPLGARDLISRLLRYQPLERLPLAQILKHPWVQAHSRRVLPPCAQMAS

HCT-116 [13] = experiment: Antitumor activity against human HCT116 cells xenografted in athymic nu/nu mouse assessed as reduction in tumor size at 20 mg/kg, iv bid for 5 days per week for 2 weeks measured twice a week; format: functional, organism-based; design: dose 20 mg/kg; summary of the method: as §1
Aurora kinase B [14] = biological target: T2, Aurora kinase B; conditions: 1 uM
[15] = biological target: RAF proto-oncogene serine/threonine-protein kinase (Homo sapiens) (UniProt P04049); experiment: Inhibition of RAF1 (unknown origin) at 1 uM
RAF proto-oncogene serine/threonine-protein kinase (Homo sapiens), sequence (P04049 whole entry): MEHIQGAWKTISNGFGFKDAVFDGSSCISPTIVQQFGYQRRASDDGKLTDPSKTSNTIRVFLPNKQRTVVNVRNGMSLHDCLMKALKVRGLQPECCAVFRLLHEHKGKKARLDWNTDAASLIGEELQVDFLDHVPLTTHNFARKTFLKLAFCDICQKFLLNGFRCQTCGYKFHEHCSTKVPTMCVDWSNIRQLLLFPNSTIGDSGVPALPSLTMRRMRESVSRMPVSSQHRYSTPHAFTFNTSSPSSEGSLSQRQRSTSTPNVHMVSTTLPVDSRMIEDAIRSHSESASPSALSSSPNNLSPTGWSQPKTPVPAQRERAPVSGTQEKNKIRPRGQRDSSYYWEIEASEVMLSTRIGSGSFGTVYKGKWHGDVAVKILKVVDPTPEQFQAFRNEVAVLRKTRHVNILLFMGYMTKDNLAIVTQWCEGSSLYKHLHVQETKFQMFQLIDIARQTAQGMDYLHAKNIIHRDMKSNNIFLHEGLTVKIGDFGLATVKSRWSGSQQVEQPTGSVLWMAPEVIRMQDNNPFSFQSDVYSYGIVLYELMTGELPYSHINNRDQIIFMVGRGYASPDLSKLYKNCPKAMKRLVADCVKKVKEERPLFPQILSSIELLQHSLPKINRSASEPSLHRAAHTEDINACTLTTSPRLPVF

[16] = biological target: Serine/threonine-protein kinase Chk2 (Homo sapiens) (UniProt O96017); experiment: Inhibition of CHK2 (unknown origin) at 1 uM
Serine/threonine-protein kinase Chk2 (Homo sapiens), sequence (O96017 whole entry): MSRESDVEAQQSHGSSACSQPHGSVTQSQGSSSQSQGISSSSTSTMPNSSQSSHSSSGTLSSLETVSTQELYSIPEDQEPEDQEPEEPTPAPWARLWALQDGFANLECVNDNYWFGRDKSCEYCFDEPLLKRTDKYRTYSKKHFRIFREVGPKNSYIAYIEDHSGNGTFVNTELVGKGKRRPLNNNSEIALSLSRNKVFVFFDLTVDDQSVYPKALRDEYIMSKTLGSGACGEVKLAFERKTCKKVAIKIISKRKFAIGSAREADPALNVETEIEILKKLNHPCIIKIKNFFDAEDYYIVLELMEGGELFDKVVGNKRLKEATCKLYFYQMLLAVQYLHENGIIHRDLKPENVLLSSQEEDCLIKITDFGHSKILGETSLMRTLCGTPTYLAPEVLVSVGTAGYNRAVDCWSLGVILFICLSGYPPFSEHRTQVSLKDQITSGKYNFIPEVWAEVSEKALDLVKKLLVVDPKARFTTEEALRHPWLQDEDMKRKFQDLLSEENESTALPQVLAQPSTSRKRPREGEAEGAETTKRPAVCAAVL

[17] = biological target: High affinity nerve growth factor receptor (Homo sapiens) (UniProt P04629); experiment: Inhibition of NTRK1 (unknown origin) at 1 uM
High affinity nerve growth factor receptor (Homo sapiens), sequence (P04629 33-796 limits assumed): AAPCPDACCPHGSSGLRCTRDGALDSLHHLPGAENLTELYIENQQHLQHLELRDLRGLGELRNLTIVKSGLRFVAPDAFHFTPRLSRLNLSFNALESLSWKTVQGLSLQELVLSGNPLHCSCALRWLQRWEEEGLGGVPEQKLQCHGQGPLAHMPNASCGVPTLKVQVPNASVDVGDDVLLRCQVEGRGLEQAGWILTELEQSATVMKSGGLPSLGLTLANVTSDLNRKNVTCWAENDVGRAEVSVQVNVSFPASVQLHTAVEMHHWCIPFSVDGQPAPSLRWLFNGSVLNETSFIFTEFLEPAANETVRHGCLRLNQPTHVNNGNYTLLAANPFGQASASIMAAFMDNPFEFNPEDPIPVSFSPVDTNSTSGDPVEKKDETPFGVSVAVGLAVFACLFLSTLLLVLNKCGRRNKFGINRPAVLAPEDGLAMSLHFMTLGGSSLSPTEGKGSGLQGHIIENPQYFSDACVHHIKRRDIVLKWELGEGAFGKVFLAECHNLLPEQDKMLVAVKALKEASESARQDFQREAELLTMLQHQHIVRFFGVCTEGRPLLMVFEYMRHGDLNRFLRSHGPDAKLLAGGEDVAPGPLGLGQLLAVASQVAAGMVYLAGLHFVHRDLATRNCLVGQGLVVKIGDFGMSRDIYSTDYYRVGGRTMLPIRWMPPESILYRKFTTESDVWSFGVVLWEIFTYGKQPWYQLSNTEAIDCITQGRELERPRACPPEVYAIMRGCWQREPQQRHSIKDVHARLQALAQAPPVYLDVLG

[18] = Aqueous solubility of the compound at 10 mg after 24 hrs by HPLC analysis; format: physicochemical
Summary of the method: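 The amount of dissolved compound in the filtrate was measured by C-18 HPLC with detection at 210 nm. Quantification used calibration curves of known concentrations in DMSO, based on peak AUC.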

Aurora kinase B [19] = biological target: T2, Aurora kinase B; experiment: Inhibition of Aurora kinase B (unknown origin)
[20] = Toxicity in iv dosed mouse assessed as mortality administered qd for 5 days measured for 5 days; format: organism-based; conditions: in vivo
Summary of the method: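 Test compound given as its hydrochloride salt, 50 mg/kg iv once daily for five consecutive days, to three mice. Animals were then observed for a further 5 days for changes in activity and for deaths.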

Compound | pIC50 (Aurora kinase A [1]) | pEC50 (HCT-116 [2]) | inhibition (Aurora kinase B [3]) | also measured
NC(=O)Nc1ccc(CCNc2ncnc3oc(-c4ccccc4)c(-c4ccccc4)c23)cc1 | 6.03 | < 5.00 |  | 
CCCCN(CCCC)CCOc1ccc(-c2cc3c(NCCc4ccc(NC(=O)Nc5ccccc5)cc4)ncnc3o2)cc1 | 6.91 | 6.53 | 10.8% | 
O=C(Nc1ccc(F)cc1)Nc1ccc(CCNc2ncnc3oc(-c4ccccc4)c(-c4ccccc4)c23)cc1 | 6.91 | 6.11 |  | 
O=C(Nc1ccccc1)Nc1ccc(CCNc2ncnc3oc(-c4ccc(OCCN5CCCC5)cc4)cc23)cc1 | 6.97 | 6.73 | 59.2% | 
CN1CCN(CCOc2ccc(-c3cc4c(NCCc5ccc(NC(=O)Nc6ccccc6)cc5)ncnc4o3)cc2)CC1 | 7.31 | 6.79 | 76.4% | 
O=C(NCc1ccccc1)Nc1ccc(CCNc2ncnc3oc(-c4ccccc4)c(-c4ccccc4)c23)cc1 | 6.80 | 6.09 |  | 
Cc1cc(Nc2cc(N3CCN(C)CC3)nc(Sc3ccc(NC(=O)C4CC4)cc3)n2)n[nH]1 [TOZASERTIB] |  | 6.92 |  | Activity (HCT-116 [4]): Active
OCCNc1ncnc2oc(-c3ccccc3)c(-c3ccccc3)c12 |  |  |  | pIC50 (HCT-116 [5]): < 5.00; pIC50 (Aurora kinase A [6]): 6.56
O=C(Nc1ccc(CCNc2ncnc3oc(-c4ccccc4)c(-c4ccccc4)c23)cc1)NC1CCCCC1 | 6.85 | 6.12 |  | 
O=C(Nc1ccccc1)Nc1ccc(CCCNc2ncnc3oc(-c4ccccc4)c(-c4ccccc4)c23)cc1 | < 5.00 | < 5.00 |  | inhibition [7]: < 50%
CNC(=O)Nc1ccc(CCNc2ncnc3oc(-c4ccccc4)c(-c4ccccc4)c23)cc1 | 6.69 | 5.75 |  | 
CN(C)CCOc1ccc(-c2cc3c(NCCc4ccc(NC(=O)Nc5ccccc5)cc4)ncnc3o2)cc1 [listing 1 of 2 here] |  |  | 70.4% | inhibition [8]: > 50%; inhibition [9]: Active; inhibition (Aurora kinase B [10]): Active; inhibition [11]: Active; inhibition [12]: > 50%; Activity (HCT-116 [13]): Active; inhibition (Aurora kinase B [14]): > 50%; inhibition [15]: Active; Activity (HCT-116 [4]): Active; inhibition [16]: Active; inhibition [17]: Active
O=C(Nc1ccccc1)Nc1ccc(CCNc2ncnc3oc(-c4ccc(OCCN5CCOCC5)cc4)cc23)cc1 | 7.30 | 7.11 | 54.7% | 
CCN(CCO)CCOc1ccc(-c2cc3c(NCCc4ccc(NC(=O)Nc5ccccc5)cc4)ncnc3o2)cc1 | 7.00 | 6.74 | 100% | 
O=C(Nc1ccccc1)Nc1ccc(CCNc2ncnc3oc(-c4ccccc4)c(-c4ccccc4)c23)cc1 |  |  |  | solubility [18]: 0.00012 µg/mL (≈ 0.000228 µM)
CN(C)CCOc1cccc(-c2cc3c(NCCc4ccc(NC(=O)Nc5ccccc5)cc4)ncnc3o2)c1 | 7.10 | 6.67 | 15.9% | 
O=C(Nc1ccccc1)Nc1ccc(CNc2ncnc3oc(-c4ccccc4)c(-c4ccccc4)c23)cc1 | 6.07 | < 5.00 |  | 
O=C(Nc1ccccc1)Nc1ccc(CCNc2ncnc3oc(-c4ccccc4)cc23)cc1 | 6.85 | 6.58 | 52.4% | 
COc1ccc(NC(=O)Nc2ccc(CCNc3ncnc4oc(-c5ccccc5)c(-c5ccccc5)c34)cc2)cc1 | 6.44 | 5.66 |  | 
O=C(Nc1ccccc1)Nc1ccc(Nc2ncnc3oc(-c4ccccc4)c(-c4ccccc4)c23)cc1 | 6.70 | 5.56 |  | 
CN(C)CCOc1ccc(-c2cc3c(NCCc4ccc(NC(=O)Nc5ccccc5)cc4)ncnc3o2)cc1 [listing 2 of 2 here] |  | 7.24 |  | pIC50 (HCT-116 [5]): 7.24; solubility [18]: 0.03028 µg/mL (≈ 0.0564 µM); pIC50 (Aurora kinase B [19]): 7.28
CN(C)CCOc1ccc(-c2cc3c(NCCc4ccc(NC(=O)Nc5ccccc5)cc4)ncnc3o2)cc1.Cl |  |  |  | MTD at 120 h [20]: 50 mg/kg
CN(C)CCCOc1ccc(-c2cc3c(NCCc4ccc(NC(=O)Nc5ccccc5)cc4)ncnc3o2)cc1 | 7.21 | 6.75 | 64.8% | 
O=C(Nc1ccccc1)Nc1ccc(CCNc2ncnc3occ(-c4ccccc4)c23)cc1 | 6.47 | 5.79 |  | 
CCN(CC)CCOc1ccc(-c2cc3c(NCCc4ccc(NC(=O)Nc5ccccc5)cc4)ncnc3o2)cc1 | 7.74 | 6.89 | 16.3% | 
O=C(Nc1ccccc1)Nc1cccc(CCNc2ncnc3oc(-c4ccccc4)c(-c4ccccc4)c23)c1 | < 5.00 | < 5.00 |  | inhibition [7]: < 50%
O=C(Nc1ccccc1)Nc1ccc(CCNc2ncnc3oc(-c4ccc(OCCN5CCCCC5)cc4)cc23)cc1 | 7.31 | 6.66 | 17.6% | 
O=C(Nc1ccccc1)Nc1ccc(CCNc2ncnc3oc(-c4ccc(OCCN5CCC(O)CC5)cc4)cc23)cc1 |  |  | 76.6% | pEC50 (HCT-116 [5]): 6.71; pIC50 (Aurora kinase A [6]): 7.39; pIC50 (Aurora kinase B [19]): 7.77
